CFTR F508del cor – correctors of CFTR F508del function in bronchial epithelial cells; CFBE cells, YFP halide quenching; stimulated with forskolin plus potentiator P3; % fluorescence drop versus neutral controls; activity (quench increase), % at 7.58 µM; AID 720511; 350,000 tested, 0.36% active;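 active = mean added fluorescence quench of at least 8% versus neutral control, with both replicates also reaching 8%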;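 also: cells transiently co-express mutant CFTR-F508del with the halide-sensitive YFP; corrector assay measuring rescue of mutant channel to the surface after 24 h compound exposure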
FGF22 binding – shifts melting point of recombinant human FGF22 | activity (Tm shift, normalised), % at 9.99 µM | recombinant FGF22 thermal shift, SYPRO orange fluorescence; percent of sucrose octasulfate shift, DMSO zero | AID 651658 | 340,000 tested, 1.5% active;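 active = mean Tm shift, scaled 0 neutral to 100 positive control, at about 1.3% or above, every replicate too, limit read from the data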
Target sequence (Q9HCT0 whole entry, looked up): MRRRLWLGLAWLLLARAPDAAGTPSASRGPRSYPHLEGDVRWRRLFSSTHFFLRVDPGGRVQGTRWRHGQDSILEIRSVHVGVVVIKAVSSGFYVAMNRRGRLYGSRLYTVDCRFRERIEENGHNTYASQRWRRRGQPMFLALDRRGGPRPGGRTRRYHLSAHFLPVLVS
dFosB act-1 – activators of mouse delta FosB homodimer; activation, % at 25 µM; 340,000 tested, 0.99% active; purified delta FosB, TAMRA-CDK5 oligo fluorescence polarization; percent of positive-control signal above neutral wells; P13346; AID 493131;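 active = mean activation above about 17%, with every replicate also reaching it, limit read from the data, passing the limit was not always enough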
S100A4 inh HTS – blocks human S100A4 binding to myosin IIA peptide; 360,000 tested, 0.14% active; P26447; AID 652163; S100A4/TAMRA-MyoIIA peptide fluorescence polarization; inhibition, % at 10.7 µM;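 active = mean inhibition of at least 70% across replicates, with every replicate also reaching that level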
Target sequence (P26447 whole entry, looked up): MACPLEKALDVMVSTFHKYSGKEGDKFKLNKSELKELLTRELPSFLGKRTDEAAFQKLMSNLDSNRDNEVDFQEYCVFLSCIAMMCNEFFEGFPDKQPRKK
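Material: S100A4 monomer protein | Medium: HEPES pH 7.2 with CaCl2, KCl, NaCl, DTT, Triton | Reagent: Labelled myosin peptide probe, 5 nM | Doses: One dose per compound | Times: 5 min incubation before reading | Benchmarks: Neutral control DMSO, positive control TFP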
dFosB act-2 – enhances mouse delta FosB homodimer binding to DNA; shares compounds with dFosB act-1; purified delta FosB, TAMRA-CDK5 oligo fluorescence polarization; normalised: neutral wells 0, positive control 100; activation, % at 24.9 µM; 2,400 tested, under 10 active; AID 588690;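 active = highest replicate activation at or above 34% and every replicate reaching that threshold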;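 also: higher polarization means more probe DNA bound by delta FosB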
Numbers stand for hits; - = inactive; . = no result given. The list is not random: actives were taken first. Their share in the collection is about 2.2%.

SMILES	CFTR F508del cor	FGF22 binding	dFosB act-1	S100A4 inh HTS	dFosB act-2
Cc1ccc(OCC(=O)Nc2ccc(-c3nc4ncccc4o3)cc2)c(C)c1	.	.	73.1	.	-
COCC#Cc1ccc2c(c1)O[C@@H](CN(C)S(=O)(=O)c1cccc(F)c1)[C@H](C)CN([C@@H](C)CO)S2(=O)=O	-	-	.	-	.
COc1ccccc1NC(=O)Nc1cccc(C)n1	-	-	-	-	.
C[C@H](CO)N1C[C@H](C)[C@@H](CN(C)S(=O)(=O)c2ccc(F)cc2)Oc2c(NC(=O)CCCCCC(=O)Nc3ccccc3N)cccc2C1=O	-	-	.	-	.
C[C@@H]1CCCCO[C@@H](CN(C)C(=O)Nc2ccc(C(F)(F)F)cc2)[C@@H](C)CN([C@H](C)CO)C(=O)c2cc(NC(=O)Nc3ccc(F)cc3)ccc2O1	-	-	.	-	.
CCS(=O)(=O)N1CCC2(CC1)CN(C(=O)Cc1ccccn1)[C@H](CO)c1[nH]c3cc(OC)ccc3c12	-	-	.	-	.
COc1ccc(/C=C2\SC(=S)N(CCCC(=O)NC34CC5CC(CC(O)(C5)C3)C4)C2=O)cc1	-	-	.	-	.
O=C(C1CCCC1)N1CC2(C1)[C@@H](c1ccccc1)[C@H](CO)N2C(=O)c1cccnc1	-	.	.	-	.
CC(C)CN(C(=O)COC(=O)/C=C/c1cccs1)c1c(N)n(Cc2ccccc2)c(=O)[nH]c1=O	-	-	34	-	-
C[C@@H]1CN([C@@H](C)CO)S(=O)(=O)c2ccc(C#CC3CC3)cc2O[C@@H]1CN(C)Cc1cccnc1	-	-	.	-	.
O=C(COC(=O)c1cc(Cl)ccc1O)Nc1ccc2c(c1)OCCO2	-	-	29.7	-	-
CCOc1ccc(NC(=S)NC(=O)/C=C/c2ccc(C)cc2)c([N+](=O)[O-])c1	.	.	39.4	.	-
O=C(CSc1nnc(-c2ccco2)o1)Nc1c(F)cccc1F	-	-	-	-	.
CCN1CCN(c2nc(Nc3cccc(C)c3)nc(N)c2[N+](=O)[O-])CC1	.	.	-	.	.
Cc1cccc(Nc2nnc(SCC(=O)NC3CCCc4ccccc43)s2)c1 (configuration not stated)	-	-	21	-	-
COc1cccc(Cn2cnc3c(NS(=O)(=O)c4ccc(Cl)cc4)c(C)c(C)cc32)c1	.	.	17	.	-
COC(=O)Nc1ccc(S(=O)(=O)NNC(=O)c2c(O)c3ccccc3[nH]c2=O)cc1	-	-	24	-	-
COc1ccc2c(Cl)c(C(=O)N/N=C/c3ccncc3)sc2c1	-	-	52	-	-
CC(C)(C)C(=O)Nc1cc(S(=O)(=O)Nc2ccc(Cl)cc2)ccc1Cl	-	-	-	-	.
COc1nc(-c2ccc(Cl)cc2)ccc1-c1noc(-c2ccco2)n1	.	.	30	.	-
CCO[C@H]1OC(C(=O)N2CCCC2)=C[C@@H](c2ccc3c(c2)OCO3)[C@@H]1CCCO	-	-	.	-	.
Cc1noc(C)c1S(=O)(=O)N(C)C[C@H]1Oc2ccc(NS(C)(=O)=O)cc2CC(=O)N([C@H](C)CO)C[C@H]1C	-	-	.	-	.
CC(=O)c1c(C)[nH]c(C(=O)OCC(=O)NNC(=O)c2ccc([N+](=O)[O-])cc2)c1C	-	-	-	-	.
CCCCn1c(SCC(=O)c2ccc(OC)c(OC)c2)nc2cc(S(N)(=O)=O)ccc21	.	.	23.0	.	-
CC(=O)Nc1cc2cc(NS(=O)(=O)c3ccc(Cl)cc3)ccc2oc1=O	.	-	93	-	-
COc1ccc2sc(N(CCCN(C)C)C(=O)c3ccc(S(=O)(=O)N4CCCC4)cc3)nc2c1	-	-	-	-	.
COc1cc(NC(=O)C2CCCN(S(=O)(=O)c3ccc4[nH]c(=O)ccc4c3)C2)cc(OC)c1 (configuration not stated)	-	-	52	-	-
O=C(CCNC(=O)c1ccccc1Cl)Nc1cc(C(F)(F)F)ccc1Cl	-	-	34	-	-
CCC1(c2ccc(F)cc2)NC(=O)N(CC(=O)Nc2ccc(S(N)(=O)=O)cc2)C1=O (configuration not stated)	-	-	-	-	.
NC(=O)c1ccc(NC(=O)COC(=O)c2cc3ccccc3cc2O)cc1	-	-	36	-	-

Compound activity deposited in PubChem BioAssay by Broad Institute.
